Results of several laboratories.
Lines come from different studies, so protocols differ. pKi: −log10 of the molar value.
Target: Sigma non-opioid intracellular receptor 1 (SIGMAR1, Homo sapiens, UniProt Q99720)

| SMILES | test | conditions | pKi |
| --- | --- | --- | --- |
| COc1cc2c(cc1OC)CN(CCCCn1ccc3c(OC)cccc31)CC2 | ligand displacement, radioligand | cell membranes | 6.59 |
| CCCn1nc(C(=O)N2CCCCC2)c2c1CCC(N1CCN(c3ccc([N+](=O)[O-])cc3)CC1)C2 (stereo not drawn) | ligand displacement, radioligand |  | 5.80 |
| CCN(CC)CCCC(C)Nc1ccnc2cc(Cl)ccc12 (stereo not drawn) | ligand displacement, radioligand |  | 6.13 |
| COc1ccccc1N1CCN(CCCCNC(=O)c2cc3cc(O)ccc3[nH]2)CC1 | cell-free assay |  | < 5.00 |
| CC(C)(C)Oc1cc(CCC(C)(C)N2Cc3ccc(S(C)(=O)=O)cc3C2)ccc1O | ligand displacement, radioligand | cell membranes | 7.20 |
| OCCCN1CC[C@@H]2C[C@H]1c1cc(-c3ccc(C(F)(F)F)cc3)ccc12 | ligand displacement, radioligand |  | 6.78 |
| COc1ccc2ccn(CCCCN3Cc4cc(OC)c(OC)cc4C3)c2c1 | ligand displacement, radioligand | cell membranes | 7.15 |
| CCCn1nc(C(=O)N(C)C)c2c1CCC(NCc1ccc(Cl)cc1)C2 (stereo not drawn) | ligand displacement, radioligand |  | < 5.00 |
| COc1ccc2[nH]c(C(=O)NC/C=C/CN3CCN(c4ccccc4OC)CC3)cc2c1 | cell-free assay |  | < 5.00 |
| CCCn1nc(C(=O)N2CCCCC2)c2c1CCC(NCCN1CCCCC1)C2 (stereo not drawn) | ligand displacement, radioligand |  | < 5.00 |
| COc1ccccc1N1CCN(CCCCNC(=O)c2cc3cc(OCCF)ccc3[nH]2)CC1 | cell-free assay |  | < 5.00 |
| COc1ccc2ccn(CCCCN3CCc4cc(OC)c(OC)cc4C3)c2c1 | ligand displacement, radioligand | cell membranes | 6.45 |
